Most compounds without a hit are left out; they make up all but 2.3% or so of the library.
SKN-1 inh: blocks SKN-1 activity in C. elegans | C. elegans VP596 Pgst-4::GFP/RFP ratio, acrylamide-induced, 24 h | inhibition, % at 21.8 µM | hit rate 0.49% among 360,000 | AID 624304;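 active = interference check ratio from 0.5 to 1.5 plus GFP to RFP signal ratio inhibition reaching or exceeding a fixed threshold, cut at about 30% in these data, passing the limit was not always enough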
MPTP block: permeability transition pore inhibition; isolated mouse mitochondria, Ca2+ swelling absorbance, 30 min; inhibition, % at 10 µM; hit rate 1.4% among 360,000; AID 602449;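 active = inhibition of 50% or more, scaled per plate between neutral and stimulator controls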;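 note: 0% = DMSO wells given calcium and 100% = 1 mM EGTA wells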
ATG4B inhibitor: blocks human ATG4B protease cleavage of LC3 substrate. Q9Y4P1. ATG4B cleavage of LC3-PLA2, NBD-HPC fluorescence, 1 h. inhibition, % at 8.33 µM. hit rate 0.51% among 340,000; in the data active = inhibition above about 40%
Target sequence (Q9Y4P1 whole entry, looked up): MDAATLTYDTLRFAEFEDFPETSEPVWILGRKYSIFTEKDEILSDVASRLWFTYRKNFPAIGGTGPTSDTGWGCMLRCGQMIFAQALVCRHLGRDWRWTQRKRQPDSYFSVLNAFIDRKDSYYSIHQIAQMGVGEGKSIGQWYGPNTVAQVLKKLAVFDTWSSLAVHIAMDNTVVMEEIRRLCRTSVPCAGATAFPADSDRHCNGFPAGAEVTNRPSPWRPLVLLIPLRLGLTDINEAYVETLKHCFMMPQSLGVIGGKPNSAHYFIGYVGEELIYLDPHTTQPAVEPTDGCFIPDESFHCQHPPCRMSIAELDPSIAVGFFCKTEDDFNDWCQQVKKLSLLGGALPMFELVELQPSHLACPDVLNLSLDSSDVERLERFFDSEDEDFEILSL
MT1-MMP act inh: inhibitors of human MT1-MMP activation | HT1080 RFP-PRO-GFP cells, GFP/RFP ratio fluorescence, overnight; percent of plate control window, DMSO zero | GFP/RFP ratio change, % at 20 µM | P50281 | hit rate 0.061% among 360,000;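 active = GFP/RFP ratio change of at least 30% with cell ATP level not reduced by more than half and red fluorescence within 50% of control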
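Assay system: HT1080 RFP-PRO-GFP cells. Benchmarks: DMSO vehicle wells and RFP-L50D-GFP reporter cell wells. Times: overnight cell settling, then overnight compound exposure, 37 °C, 5% CO2. Compound: 20 µM single dose, 1% DMSO. Read-out basis: GFP/RFP fluorescence ratio.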
Rh123 counter: mitochondrial membrane potential, counter-screen | shares compounds with MPTP block | isolated mitochondria, Rhodamine 123 fluorescence | inhibition, % at 10 µM | hit rate 78% among 5,000; in the data active = inhibition above about 22%;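 note: 0% = DMSO vehicle and 100% = positive control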
MPTP abs DR: MPTP inhibition, dose response swelling confirmation; shares compounds with MPTP block; isolated mitochondria swelling, absorbance; IC50, µM; hit rate 58% among 780; in the data active = IC50 below about 20 µM
MPTP counter DR: active in counter-screen for permeability transition pore inhibitors; shares compounds with MPTP block; isolated mitochondria counterscreen, fluorescence read-out; IC50, µM; hit rate 49% among 780; in the data active = IC50 below about 80 µM
* = called active by the depositor; i = inactive; . = not tested or not shown.

SMILES	SKN-1 inh	MPTP block	ATG4B inhibitor	MT1-MMP act inh	Rh123 counter	others
NC(c1ccccc1)c1csc(NC(=O)Nc2ccc(OC(F)(F)F)cc2)n1 (stereo unspecified)	-4	70*	.	-4	78*
Fc1ccc(Nc2nc(-c3ccncc3)nc3ccccc23)cc1F	31	71*	1	-3	45*
O=C(NCc1ccccc1)c1cccnc1Sc1ccccc1	18	-1	2	-2	.
Cc1csc(NC(=O)c2sc3nc(-c4cccs4)ccc3c2N)n1	.	.	2	.	.
Cc1ccccc1Nc1nc(N)nc(CSc2nc3ccccc3c(=O)n2C)n1	-9	57*	-1	8	22*
COc1ccc(NC2CCCN(C(=O)c3ccc(OC)cc3OC)C2)cc1 (stereo unspecified)	-8	0	-2	-5	.
O=C(Nc1ccc(Cl)cc1)Nc1ccc(N2CCOCC2)cc1	-6	69*	-9	-5	57*
O=C(NC1CCCC1)C1C(c2ccc(C(F)(F)F)cc2)=Nc2ccccc2N1C(=O)c1ccccc1 (stereo unspecified)	21	2	.	-5	.
COc1cccc(-c2ncc3ccccc3c2COC(=O)CCCC(=O)O)c1	7	-1	-5	4	.
Cc1cccc(NC(=O)C(NS(=O)(=O)c2ccc3c(c2)CCC(=O)N3)c2ccccc2)n1 (stereo unspecified)	4	-1	-2	4	.
COc1cc(C)ccc1OCCCOc1ccccc1Cl	11	1	2	2	.
CCc1ccccc1Nc1ccc(C(=O)O)cc1N	16	62*	7	3	-4	MPTP abs DR=i;MPTP counter DR=>80
O=[N+]([O-])c1cc(CS(=O)(=O)Oc2ccc(Cl)cc2)c(O)c([N+](=O)[O-])c1	-1	74*	6	1	59*
O=C(Nc1cc(S(=O)(=O)N2CCOCC2)ccc1O)c1ccc(S(=O)(=O)N2CCCCC2)cc1	-14	-1	-6	12	.
O=C(OCC(=O)N1CCCCCC1)c1ccccc1Br	-8	0	3	-1	.
Cc1ccc(Nc2nc3nonc3[nH]c2=O)cc1C	-13	69*	-1	3	102*
Cc1nccc(-c2cccc(NC(=O)Nc3ccc(Cl)cc3)c2)n1	3	83*	-17	4	93*
O=C(CSc1nc2ccc([N+](=O)[O-])cc2[nH]1)c1ccc2ccccc2c1	10	99*	-20	3	68*
O=C(c1cc2nc(-c3ccc(F)cc3)cc(C(F)(F)F)n2n1)N1CCCCC1c1cccnc1 (stereo unspecified)	13	90*	-6	-4	90*
C/C(=N\NC(=O)c1cc2ccccc2cc1O)c1cc2ccccc2o1	-8	98*	1	3	57*
O=C(/C=C/c1ccccc1Cl)c1ccccc(=O)c1O	9	3	30	-7	.
CN1C(=O)c2ccccc2C(C(=O)O)C1c1cn(C)c2ccccc12 (stereo unspecified)	11	0	-10	0	.
O=C1Nc2ccc(F)cc2C12Nc1ccccc1-c1nnc(SCc3ccccc3)nc1O2 (stereo unspecified)	11	3	6	-10	.
Cc1ccsc1CNC(=O)C1(C)CCCN1CC(C)C (stereo unspecified)	-1	0	.	1	.
CC[C@H](C)[C@@H](C(=O)NCCCCCCCCCCC(=O)N1CCN(C(=O)OC(C)(C)C)CC1)n1cc(CCCCCNC(=O)OC(C)(C)C)nn1	9	87*	5	8	22*
SMILES	SKN-1 inh	MPTP block	ATG4B inhibitor	MT1-MMP act inh	Rh123 counter	others
Cc1cccc(C)c1OCC(=O)NNC(=S)NC(=O)C1CC1	-4	-1	-7	7	.
CN(C)CCCN(Cc1ccccc1)C(=S)Nc1cccc(C(F)(F)F)c1	-1	-2	-1	-4	.
COc1ccc(NC(=O)NC23CC4(C)CC(C)(CC(C)(C4)C2)C3)cc1	6	97*	-3	-14	48*
Cc1cccc(C(=O)Oc2c(Br)cc(Br)cc2/C=N/NC(=O)c2ccncc2)c1	11	-3	3	0	.
CC(=O)c1c(C)[nH]c(C(=O)OCc2ccc(F)cc2Cl)c1C	-2	78*	15	-11	69*
CCCCCC[n+]1ccccc1/C=C/c1ccc(N(C)C)cc1	67	58*	.	-21	103*
Cc1cc(C)n2nc(SCC(=O)c3cc(C)n(-c4cc(C)on4)c3C)nc2n1	0	81*	-3	-6	62*
Nc1ccnc(=O)[nH]1	1	-3	-4	-3	.
CN(C)CCCN(C(=O)c1ccc(Br)s1)c1nc2cc3c(cc2s1)OCCO3	11	76*	3	5	-26
Cc1cc(OCc2ccc(C(=O)n3cccn3)o2)ccc1Cl	26	-1	1	3	.
CCCCNc1c(-c2ccc(OC)c(SC3CCCCC3)c2)nc2cc(C)ccn12	4	44	13	17	.
Cc1ccc(-c2cc(C(=O)NCc3ccc4c(c3)OCO4)[nH]n2)c(O)c1C	12	61*	3	6	71*
Cc1ccc(CNC(=O)c2cc3c(C)nc4ccccc4c3o2)cc1	11	46	-22	6	.
O=C1c2cc(Cl)ccc2OC2(CCNCC2)C12CC(c1ccccc1)=NO2 (stereo unspecified)	0	71*	0	-1	-16	MPTP abs DR=8.9*;MPTP counter DR=>80
Cn1nc(C(C)(C)C)c([N+](=O)[O-])c1C(=O)Nc1ccc(Br)cc1	-12	80*	-4	-2	93*
CC(C)(C)N(NC(=O)Nc1ccc(Cl)c(Cl)c1)C(=O)c1ccccc1	-8	104*	-10	-20	97*
NC(N)=Nc1ccc(C=C2C=Cc3ccccc32)cc1	-1	58*	2	-5	-6	MPTP abs DR=3.7*;MPTP counter DR=31*
O=C(COC(=O)CCNS(=O)(=O)c1cccc(C(F)(F)F)c1)NC(=O)NC1CCCCC1	3	61*	-11	0	-11	MPTP abs DR=18*;MPTP counter DR=23*
O=C1Nc2ccccc2C(O)(C(=O)NCc2ccco2)N1c1ccc(Cl)cc1 (stereo unspecified)	8	90*	10	-2	87*
Cc1ccc(NC(=S)NC(NC(=O)c2ccccc2C)C(Cl)(Cl)Cl)c(C)c1 (stereo unspecified)	20	93*	-6	-1	82*
Cc1c(CNC(=O)C2CCC(=O)N(CCc3ccccc3)C2)cnn1C (stereo unspecified)	2	0	0	-2	.
Brc1ccc2[nH]c3c(NCc4ccccn4)ncnc3c2c1	-3	57*	17	8	72*
CCCCCCCCN1C(=O)[C@H](CC(=O)NCCC(C)C)C[C@@]2(C(=O)OCC)CCCC=C12	12	-4	.	-6	.
COc1cc(OC)c(NC(=S)Nc2cccc(C)c2)cc1Cl	-1	1	1	-2	.
Cc1cc(OCC(=O)Nc2ccc(CN3CCCCC3)cc2)ccc1Cl	4	63*	-7	1	3	MPTP abs DR=11*;MPTP counter DR=26*
COc1ccccc1C=NN=C(NN=Cc1ccccc1OC)NN=Cc1ccccc1OC	-10	94*	1	-9	97*

Bioassay records (PubChem BioAssay)
